Experimental data reported in article PMC8301581 (Clinical and Translational Science, 2021).
Where a name gives a salt, the structure may show the parent alone.

Columns and labels:
C57BL/6 J mice = assay: Mouse neurotoxicity assessment: mechanical allodynia; type: in vivo
SORORIN [1] = assay: Western blot of SORORIN protein level; type: cell-based, human; conditions: CEM, G2 synchronized cells, highest concentration of DIP 10 µM
hiPSC‐derived neurons [2] = type: cell-based, human; conditions: 72 h, negative α = antagonism
In short: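 Human iPSC-derived peripheral neurons (>90% pure; βIII-tubulin, MAP-2, peripherin and vGLUT2 positive; three lots) were kept per the supplier's protocol. Viability was read as ATP by CellTiter-Glo 2.0 at 72 h after drug treatment. Combination responses were fitted by modified response surface modeling. α is the interaction term versus the additive model: positive means synergy, negative means antagonism.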

[3] = clinical studies; cited from earlier work
[4] = In vivo pharmacokinetic studies in mice; conditions: for total plasma concentrations: mice, VCR 0.1 mg/kg intraperitoneal and DIP 200 mg/kg p.o.; for clearance: male, C57BL/6, mouse, plasma, intraperitoneal
hiPSC‐derived neurons [5] = type: cell-based, human; conditions: negative α = antagonism
In short: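 After drug treatment, hiPSC-derived neurons were stained with 5 µg/ml Hoechst 33342 and 10 µg/ml Calcein AM for 10 min at room temperature. Cells were imaged at 10×, with at least 1000 cells per condition in each of five independent experiments. Per-cell values were collected for total neurite outgrowth, number of processes and number of branches. Combination α came from response surface modeling against an additive model.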

SORORIN [6] = assay: Western blot of SORORIN protein level; type: cell-based, human; conditions: NALM6, G2 synchronized cells, highest concentration of DIP 10 µM
NALM6 = type: cell-based, human; conditions: NALM6 ALL cell line; α greater than zero = synergy, less than zero = antagonism
In short: (§1)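 Cells were grown in RPMI-1640 with 2 mM glutamine and 10% FBS at 37°C, 5% CO₂, and were STR-authenticated and mycoplasma-negative. Mid-log-phase cells were exposed to serial dilutions of the drugs, alone or combined, then read by a modified MTT assay after 3 days. Interaction α (positive = synergy, negative = antagonism) was estimated by modified response surface modeling relative to additivity.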

CEM = type: cell-based, human; conditions: CEM ALL cell line; α greater than zero = synergy, less than zero = antagonism
In short: as §1

[7] = system: phospho‐histone H3 (Ser10); assay: Western blot of phospho‐histone H3; type: cell-based, human; conditions: NALM6, vincristine 2 nM for 24 h with increasing concentrations of DIP
[8] = system: phospho‐histone H3 (Ser10); assay: Western blot of phospho‐histone H3; type: cell-based, human; conditions: CEM, vincristine 2 nM for 24 h with increasing concentrations of DIP
[9] = cited from earlier work
CEM leukemia cells = assay: Survival of NSG mice inoculated with human CEM leukemia cells; type: in vivo; conditions: once a week, 0.3mg/kg vincristine, p value <0.001

| SMILES | paw withdrawal response, DIP administered with VCR versus VCR alone (C57BL/6 J mice; mice, DIP oral gavage with VCR intraperitoneal, day 1 to day 10) | SORORIN protein levels (SORORIN [1]) | Viability α (drug‐drug interaction between vincristine and second drug) (hiPSC‐derived neurons [2]) | plasma concentrations reported clinically [3] | total plasma concentrations [4] | Branches α (drug‐drug interaction between vincristine and second drug) (hiPSC‐derived neurons [5]) | Outgrowth α (drug‐drug interaction between vincristine and second drug) (hiPSC‐derived neurons [5]) | Processes α (drug‐drug interaction between vincristine and second drug) (hiPSC‐derived neurons [5]) | SORORIN protein levels (SORORIN [6]) | NALM6 α (drug‐drug interaction between vincristine and second drug) (NALM6) | CEM α (drug‐drug interaction between vincristine and second drug) (CEM) | phospho‐histone H3 (Ser10) levels [7] | phospho‐histone H3 (Ser10) levels [8] | paw withdrawal responses (C57BL/6 J mice; mice receiving VCR alone) | plasma protein binding [9] | clearance [4] | clearance ([4]; 0.1 mg/kg) | survival of mice, VCR and vehicle versus controls (CEM leukemia cells) |
| --- | --- | --- | --- | --- | --- | --- | --- | --- | --- | --- | --- | --- | --- | --- | --- | --- | --- | --- |
| OCCN(CCO)c1nc(N2CCCCC2)c2nc(N(CCO)CCO)nc(N3CCCCC3)c2n1 [Dipyridamole] | significantly lowered | lowest level of SORORIN protein | −3.7 | ≤ 6000 ng/mL | ≤ 5000 ng/mL | −3.43 | −1.98 | −1.75 | lowest level of SORORIN protein | 4.45 | 11.6 | dose‐dependent increase | dose‐dependent increase | – | – | – | – | – |
| OCCOCCN1CCN(C2=Nc3ccccc3Sc3ccccc32)CC1 [Quetiapine fumarate] | – | – | −0.007 | – | – | −2.29 | −1.67 | −1.25 | – | 2.33 | 0.787 | – | – | – | – | – | – | – |
| CCOC(=O)c1ccc(C#Cc2ccc3c(c2)C(C)(C)CCS3)nc1 [Tazarotene] | – | – | −0.72 | – | – | −1.16 | −1.63 | −1.59 | – | 1.42 | 0.945 | – | – | – | – | – | – | – |
| CC[C@]1(O)C[C@H]2CN(CCc3c([nH]c4ccccc34)[C@@](C(=O)OC)(c3cc4c(cc3OC)N(C=O)[C@H]3[C@@](O)(C(=O)OC)[C@H](OC(C)=O)[C@]5(CC)C=CCN6CC[C@]43[C@@H]65)C2)C1 [VCR, Vincristine] | – | – | – | up to 31.2 ng/ml | up to 10 ng/ml | – | – | – | – | – | – | – | – | significant increase | around 75% | 81.3 mL/min/kg | 99.3 mL/min/kg | significantly prolonged survival |
